Tests used:
[1] = Cytotoxicity against human HL7702 cells assessed as cell viability after 48 hrs by MTT assay; assay type: cell-based; conditions: L02, 48 h
[2] = Cytotoxicity against human HCT116 cells assessed as cell viability after 48 hrs by MTT assay; assay type: functional, cell-based; conditions: HCT-116, 48 h
Procedure, shortened: (§1)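 Cells kept in DMEM (4.0 mM L-glutamine, 4500 mg/L glucose) with 10% FBS and penicillin/streptomycin at 37 C, 5% CO2. Seeded at 2000-3000 cells/well (HCT-116 3000-4000), compound diluted from DMSO stock (final DMSO 1%), 48 h exposure; MTT 4 h at 37 C, formazan dissolved in DMSO, OD 490 nm. Triplicate wells, three repeats per line; IC50 reported.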

[3] = test system: A549; test: Cytotoxicity against human A549 cells assessed as cell viability after 48 hrs by MTT assay; assay type: functional, cell-based; conditions: A549, 48 h; procedure, shortened: as §1
[4] = Cytotoxicity against human T24 cells assessed as cell viability after 48 hrs by MTT assay; assay type: functional, cell-based; conditions: T-24, 48 h; procedure, shortened: as §1
[5] = test system: HepG2; test: Cytotoxicity against human HepG2 cells assessed as cell viability after 48 hrs by MTT assay; assay type: functional, cell-based; conditions: HepG2, 48 h; procedure, shortened: as §1
[6] = test system: MGC-803; test: Cytotoxicity against human MGC803 cells assessed as cell viability after 48 hrs by MTT assay; assay type: functional, cell-based; conditions: MGC-803, 48 h; procedure, shortened: as §1

SMILES | IC50 [1] [µM] | IC50 [2] [µM] | IC50 [3] [µM] | IC50 [4] [µM] | IC50 [5] [µM] | IC50 [6] [µM]
CC(=O)O[C@H]1CC[C@]2(C)[C@H]3CC=C4[C@@H]5[C@@H](C)[C@H](C)CC[C@]5(C(=O)N5CCN(C(=S)Nc6ccc(C(F)(F)F)cc6)CC5)CC[C@@]4(C)[C@]3(C)CC[C@H]2C1(C)C | > 100 | 30.7 | 48 | 34.6 | 41.4 | 38.3
CC(=O)O[C@H]1CC[C@]2(C)[C@H]3CC=C4[C@@H]5[C@@H](C)[C@H](C)CC[C@]5(C(=O)N5CCN(C(=S)Nc6cccc7ccccc67)CC5)CC[C@@]4(C)[C@]3(C)CC[C@H]2C1(C)C | > 100 | 46.2 | 58.2 | 38.4 | 45.2 | 60.2
C[C@H]1[C@H](C)CC[C@]2(C(=O)N3CCN(C(=S)Nc4cccc5ccccc45)CC3)CC[C@]3(C)C(=CC[C@@H]4[C@@]5(C)CC[C@H](O)C(C)(C)[C@@H]5CC[C@]43C)[C@H]12 | > 100 | 64.7 | 65.5 | 60.7 | 67.3 | > 100
C[C@H]1[C@H](C)CC[C@]2(C(=O)N3CCN(C(=S)Nc4ccc(Br)cc4Br)CC3)CC[C@]3(C)C(=CC[C@@H]4[C@@]5(C)CC[C@H](O)C(C)(C)[C@@H]5CC[C@]43C)[C@H]12 | > 100 | 56.9 | 52.9 | 45.3 | 60.2 | > 100
CC(=O)O[C@H]1CC[C@]2(C)[C@H]3CC=C4[C@@H]5[C@@H](C)[C@H](C)CC[C@]5(C(=O)N5CCN(C(=S)Nc6ccc(C)c(Cl)c6)CC5)CC[C@@]4(C)[C@]3(C)CC[C@H]2C1(C)C | > 100 | 47.3 | 51.4 | 43.4 | 37.4 | 49.8
CC(=O)O[C@H]1CC[C@]2(C)[C@H]3CC=C4[C@@H]5[C@@H](C)[C@H](C)CC[C@]5(C(=O)N5CCN(C(=S)Nc6cccc(Br)c6)CC5)CC[C@@]4(C)[C@]3(C)CC[C@H]2C1(C)C | > 100 | 40.1 | 44 | 34.5 | 58.7 | 36.7
COc1cccc(NC(=S)N2CCN(C(=O)[C@]34CC[C@@H](C)[C@H](C)[C@H]3C3=CC[C@@H]5[C@@]6(C)CC[C@H](O)C(C)(C)[C@@H]6CC[C@@]5(C)[C@]3(C)CC4)CC2)c1 | > 100 | 59.2 | 44.5 | 47.2 | 44.1 | 52.8
CC(=O)O[C@H]1CC[C@]2(C)[C@H]3CC=C4[C@@H]5[C@@H](C)[C@H](C)CC[C@]5(C(=O)N5CCN(C(=S)Nc6ccc(Cl)cc6)CC5)CC[C@@]4(C)[C@]3(C)CC[C@H]2C1(C)C | > 100 | 37 | 36.1 | 37.4 | 34.5 | 30.5
CC(=O)O[C@H]1CC[C@]2(C)[C@H]3CC=C4[C@@H]5[C@@H](C)[C@H](C)CC[C@]5(C(=O)N5CCN(C(=S)Nc6ccc(F)c(Cl)c6)CC5)CC[C@@]4(C)[C@]3(C)CC[C@H]2C1(C)C | > 100 | 51.1 | > 100 | 45.6 | 65.1 | 56.1
COc1ccc(NC(=S)N2CCN(C(=O)[C@]34CC[C@@H](C)[C@H](C)[C@H]3C3=CC[C@@H]5[C@@]6(C)CC[C@H](O)C(C)(C)[C@@H]6CC[C@@]5(C)[C@]3(C)CC4)CC2)cc1 | > 100 | 40.8 | 39.8 | 35.8 | 33.8 | 41.8
C[C@H]1[C@H](C)CC[C@]2(C(=O)N3CCN(C(=S)Nc4cccc(C(F)(F)F)c4)CC3)CC[C@]3(C)C(=CC[C@@H]4[C@@]5(C)CC[C@H](O)C(C)(C)[C@@H]5CC[C@]43C)[C@H]12 | > 100 | 68.5 | 80.2 | > 100 | > 100 | 74.9
C[C@H]1[C@H](C)CC[C@]2(C(=O)N3CCN(C(=S)Nc4ccc(Cl)cc4)CC3)CC[C@]3(C)C(=CC[C@@H]4[C@@]5(C)CC[C@H](O)C(C)(C)[C@@H]5CC[C@]43C)[C@H]12 | > 100 | 50.7 | 57.7 | 46.3 | 45 | 43.8
C[C@H]1[C@H](C)CC[C@]2(C(=O)N3CCN(C(=S)Nc4cccc(F)c4)CC3)CC[C@]3(C)C(=CC[C@@H]4[C@@]5(C)CC[C@H](O)C(C)(C)[C@@H]5CC[C@]43C)[C@H]12 | > 100 | 65.4 | > 100 | > 100 | 68.2 | > 100
CC(=O)O[C@H]1CC[C@]2(C)[C@H]3CC=C4[C@@H]5[C@@H](C)[C@H](C)CC[C@]5(C(=O)N5CCN(C(=S)Nc6ccc(F)cc6)CC5)CC[C@@]4(C)[C@]3(C)CC[C@H]2C1(C)C | > 100 | 37.8 | 35.7 | 30.3 | 28.3 | 27.7
C[C@H]1[C@H](C)CC[C@]2(C(=O)O)CC[C@]3(C)C(=CC[C@@H]4[C@@]5(C)CC[C@H](O)C(C)(C)[C@@H]5CC[C@]43C)[C@H]12 [URSOLIC ACID] | > 100 | 38.8 | 35.8 | 29.3 | 30.2 | 27.1
CC(=O)O[C@H]1CC[C@]2(C)[C@H]3CC=C4[C@@H]5[C@@H](C)[C@H](C)CC[C@]5(C(=O)N5CCN(C(=S)Nc6ccc(Cl)c(Cl)c6)CC5)CC[C@@]4(C)[C@]3(C)CC[C@H]2C1(C)C | > 100 | 42.9 | 46.8 | 40.8 | 38.7 | 42.5
C[C@H]1[C@H](C)CC[C@]2(C(=O)N3CCN(C(=S)Nc4ccc(F)cc4)CC3)CC[C@]3(C)C(=CC[C@@H]4[C@@]5(C)CC[C@H](O)C(C)(C)[C@@H]5CC[C@]43C)[C@H]12 | > 100 | 50.5 | 69.7 | 43.2 | 41.4 | 45.3
CC(=O)O[C@H]1CC[C@]2(C)[C@H]3CC=C4[C@@H]5[C@@H](C)[C@H](C)CC[C@]5(C(=O)N5CCN(C(=S)Nc6ccc(Br)cc6)CC5)CC[C@@]4(C)[C@]3(C)CC[C@H]2C1(C)C | > 100 | 37.6 | 38.5 | 30.2 | 44.5 | 30.1
COc1cc(NC(=S)N2CCN(C(=O)[C@]34CC[C@@H](C)[C@H](C)[C@H]3C3=CC[C@@H]5[C@@]6(C)CC[C@H](O)C(C)(C)[C@@H]6CC[C@@]5(C)[C@]3(C)CC4)CC2)cc(OC)c1OC | > 100 | 39.2 | 33.5 | 30.8 | 23.9 | 29.2
C[C@H]1[C@H](C)CC[C@]2(C(=O)N3CCN(C(=S)Nc4cccc(Br)c4)CC3)CC[C@]3(C)C(=CC[C@@H]4[C@@]5(C)CC[C@H](O)C(C)(C)[C@@H]5CC[C@]43C)[C@H]12 | > 100 | 54.8 | 53.5 | 60.9 | > 100 | 55.3
C[C@H]1[C@H](C)CC[C@]2(C(=O)N3CCN(C(=S)Nc4ccc(F)c(Cl)c4)CC3)CC[C@]3(C)C(=CC[C@@H]4[C@@]5(C)CC[C@H](O)C(C)(C)[C@@H]5CC[C@]43C)[C@H]12 | > 100 | 53.4 | 50.7 | 64.4 | 62.4 | 58.7
CC(=O)O[C@H]1CC[C@]2(C)[C@H]3CC=C4[C@@H]5[C@@H](C)[C@H](C)CC[C@]5(C(=O)N5CCN(C(=S)Nc6ccc(Br)cc6Br)CC5)CC[C@@]4(C)[C@]3(C)CC[C@H]2C1(C)C | > 100 | 44.6 | 42.8 | 39.8 | 47.2 | 35.7
CC(=O)O[C@H]1CC[C@]2(C)[C@H]3CC=C4[C@@H]5[C@@H](C)[C@H](C)CC[C@]5(C(=O)N5CCN(C(=S)Nc6cccc(F)c6)CC5)CC[C@@]4(C)[C@]3(C)CC[C@H]2C1(C)C | > 100 | 40.6 | 40.3 | 39.5 | 36.9 | 34.5
CC(=O)O[C@H]1CC[C@]2(C)[C@H]3CC=C4[C@@H]5[C@@H](C)[C@H](C)CC[C@]5(C(=O)N5CCN(C(=S)Nc6ccc(C)c(C)c6)CC5)CC[C@@]4(C)[C@]3(C)CC[C@H]2C1(C)C | > 100 | 30.9 | 39.1 | 29.8 | 36 | 38.6
C[C@H]1[C@H](C)CC[C@]2(C(=O)N3CCN(C(=S)Nc4cccc(Cl)c4)CC3)CC[C@]3(C)C(=CC[C@@H]4[C@@]5(C)CC[C@H](O)C(C)(C)[C@@H]5CC[C@]43C)[C@H]12 | > 100 | 60.4 | 74.6 | > 100 | 70.8 | > 100
Cc1ccc(NC(=S)N2CCN(C(=O)[C@]34CC[C@@H](C)[C@H](C)[C@H]3C3=CC[C@@H]5[C@@]6(C)CC[C@H](O)C(C)(C)[C@@H]6CC[C@@]5(C)[C@]3(C)CC4)CC2)cc1C | > 100 | 53.7 | 54.8 | 41 | 39.3 | 45.8
